Data set [1] relates to MCF7. The data set is described as follows: Cytotoxicity against human MCF7 cells at 1 to 100 uM after 12 hrs by MTT assay. It counts as functional, cell-based. In short, it runs like this: (§1)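 MCF-7 or HCT116 cells were seeded at 5×10^3 per well in DMEM with 10% FBS and grown 1 day at 37 °C, 5% CO2. Compounds in 1% DMSO were added at 1, 5, 10, 50, 100 or 250 µM. Viability was read by MTT after 12 h; each assay was done three times.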
Background: Tetrazolium assays rely on reduction of a dye to a coloured formazan, in cell work by metabolically active cells.

In data set [2] the test system is HCT-116. The data set is described as follows: Cytotoxicity against human HCT116 cells at 1 to 100 uM after 12 hrs by MTT assay. Type of data set: functional, cell-based. In short, it runs like this:
as §1

Data set [3] is described as follows: Half life of the compound in PBS buffer at pH 7.4 at 50 uM by HPLC analysis. Type of data set: physicochemical. The gist of the method:
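Compound at 50 µM in PBS pH 7.4, incubated at 37 °C. Aliquots were drawn at 0, 1, 3, 6, 12, 24, 48 and 96 h and analysed by C18 reverse-phase HPLC with an acetonitrile/0.1% formic acid gradient, detected by UV at 340 nm.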

A short description of data set [4]: Half life of the compound in DMEM cell-free cell culture medium at 50 uM by HPLC analysis. It counts as physicochemical. The gist of the method:
(§2)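 Conjugates diluted from a 10 mM DMSO stock to 50 µM final in cell-free culture medium (DMEM with 10% FBS), held at 37 °C. Samples were taken at 0, 1, 3, 6, 12, 24, 48 and 96 h, vortexed, and run on C18 reverse-phase HPLC with an acetonitrile/0.1% formic acid gradient at 1 mL/min, detected by UV at 340 nm.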

Data set [5] has as its system HCT-116. The data set is described as follows: Drug metabolism in human HCT116 cells assessed as quercetin level at 30 uM after 3 hrs by HPLC analysis. Type of data set: ADME, cell-based. Conditions: hct-116, 3 h. The gist of the method: (§3)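 MCF-7 or HCT116 cells were seeded at 2×10^5 per well and grown 24 h at 37 °C, 5% CO2, then given 30 µM conjugate. At 1, 3, 6 and 12 h cells were PBS-washed, trypsinized, sonicated and filtered. Lysates were run on C18 HPLC (UV 340 nm). Each species is reported as a percentage of integrated peak area; peaks were identified by MALDI-TOF MS.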

The subject of data set [6] is HCT-116. The data set is described as follows: Drug metabolism in human HCT116 cells assessed as quercetin sulfate level at 30 uM after 1 hr by HPLC analysis. It counts as ADME, cell-based. The settings on record: hct-116, 1 h. In short, it runs like this:
as §3

The nature of data set [7]: Metabolic stability in human HCT116 cells assessed as compound remaining at 30 uM after 6 hrs by HPLC analysis. Type of data set: ADME, cell-based, HCT-116. The settings on record: read-out: Stability. In short, it runs like this: as §3
Data set [8] concerns HCT-116. The data set is described as follows: Drug metabolism in human HCT116 cells assessed as quercetin sulfate level at 30 uM after 3 hrs by HPLC analysis. The settings on record: hct-116, 3 h. It counts as ADME, cell-based. The gist of the method:
as §3

For data set [9], the system named is HCT-116. The data set is described as follows: Drug metabolism in human HCT116 cells assessed as quercetin sulfate level at 30 uM after 12 hrs by HPLC analysis. Type of data set: ADME, cell-based. Conditions: hct-116, 12 h. In short, it runs like this: as §3
In data set [10] the test system is MCF7. The data set is described as follows: Drug metabolism in human MCF7 cells assessed as quercetin level at 30 uM after 12 hrs by HPLC analysis. It counts as ADME, cell-based. The settings on record: mcf7, 12 h. In short, it runs like this: as §3
A short description of data set [11]: Metabolic stability in human MCF7 cells assessed as compound remaining at 30 uM after 1 hr by HPLC analysis. Conditions: read-out: Stability. It counts as ADME, cell-based. The gist of the method: as §3
For data set [12], the system named is HCT-116. The data set is described as follows: Drug metabolism in human HCT116 cells assessed as quercetin-glucuronide level at 30 uM after 3 hrs by HPLC analysis. It counts as ADME, cell-based. The settings on record: hct-116, 3 h. In short, it runs like this:
as §3

A short description of data set [13]: Metabolic stability in human MCF7 cells assessed as compound remaining at 30 uM after 3 hrs by HPLC analysis. Type of data set: ADME, cell-based. The settings on record: read-out: Stability. In short, it runs like this:
as §3

Data set [14] can be described thus: Metabolic stability in human MCF7 cells assessed as compound remaining at 30 uM after 6 hrs by HPLC analysis. It counts as ADME, cell-based. The settings on record: read-out: Stability. In short, it runs like this: as §3
In data set [15] the test system is HCT-116. The data set is described as follows: Drug metabolism in human HCT116 cells assessed as quercetin-glucuronide level at 30 uM after 1 hr by HPLC analysis. Type of data set: ADME, cell-based. Conditions: hct-116, 1 h. In short, it runs like this:
as §3

The subject of data set [16] is HCT-116. The data set is described as follows: Drug metabolism in human HCT116 cells assessed as quercetin-glucuronide level at 30 uM after 12 hrs by HPLC analysis. It counts as ADME, cell-based. Conditions: hct-116, 12 h. The gist of the method: as §3
A short description of data set [17]: Metabolic stability in human HCT116 cells assessed as compound remaining at 30 uM after 1 hr by HPLC analysis. Type of data set: ADME, cell-based, HCT-116. The settings on record: read-out: Stability. The gist of the method:
as §3

Data set [18] deals with HCT-116. The data set is described as follows: Drug metabolism in human HCT116 cells assessed as quercetin-glucuronide level at 30 uM after 6 hrs by HPLC analysis. Type of data set: ADME, cell-based. Conditions: hct-116, 6 h. The gist of the method: as §3
The test system of data set [19] is MCF7. The data set is described as follows: Drug metabolism in human MCF7 cells assessed as quercetin sulfate level at 30 uM after 1 hr by HPLC analysis. It counts as ADME, cell-based. Conditions: mcf7, 1 h. The gist of the method:
as §3

Data set [20] has as its system HCT-116. The data set is described as follows: Drug metabolism in human HCT116 cells assessed as quercetin level at 30 uM after 1 hr by HPLC analysis. Type of data set: ADME, cell-based. Conditions: hct-116, 1 h. The gist of the method:
as §3

A short description of data set [21]: Chemical stability of the compound in DMEM cell-free cell culture medium at 50 uM after 24 to 54 hrs by HPLC analysis. Type of data set: physicochemical. In short, it runs like this: as §2
The test system of data set [22] is HCT-116. The data set is described as follows: Drug metabolism in human HCT116 cells assessed as quercetin level at 30 uM after 6 hrs by HPLC analysis. Type of data set: ADME, cell-based. The settings on record: hct-116, 6 h. In short, it runs like this: as §3
Data set [23] in a line: Metabolic stability in human HCT116 cells assessed as compound remaining at 30 uM after 3 hrs by HPLC analysis. It counts as ADME, cell-based, HCT-116. Conditions: read-out: Stability. The gist of the method:
as §3

The subject of data set [24] is MCF7. The data set is described as follows: Drug metabolism in human MCF7 cells assessed as quercetin-glucuronide level at 30 uM after 12 hrs by HPLC analysis. It counts as ADME, cell-based. Conditions: mcf7, 12 h. In short, it runs like this: as §3
The test system of data set [25] is HCT-116. The data set is described as follows: Drug metabolism in human HCT116 cells assessed as quercetin level at 30 uM after 12 hrs by HPLC analysis. Type of data set: ADME, cell-based. Conditions: hct-116, 12 h. In short, it runs like this: as §3
The nature of data set [26]: Solubility of the compound in PBS buffer at 0.5 to 300 uM. Type of data set: physicochemical. The gist of the method:
(§4)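 DMSO stocks ([…]–10 mM) were serially diluted into PBS pH 7.4 or DMEM with 10% FBS to final 0.5, 5, 25, 50, 100, 200 µM (2% DMSO) and 300 µM (3% DMSO). Solubility was judged by forward light scattering in a laser nephelometer.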

Data set [27] in a line: Solubility of the compound in PBS buffer at 300 uM. It counts as physicochemical. The gist of the method:
as §4

In data set [28] the test system is MCF7. The data set is described as follows: Metabolic stability in human MCF7 cells assessed as compound remaining at 30 uM after 12 hrs by HPLC analysis. It counts as ADME, cell-based. Conditions: mcf7, 12 h. In short, it runs like this: as §3
Data set [29] can be described thus: Metabolic stability in human HCT116 cells assessed as compound remaining at 30 uM after 12 hrs by HPLC analysis. The settings on record: read-out: Stability. Type of data set: ADME, cell-based, HCT-116. In short, it runs like this:
as §3

The subject of data set [30] is MCF7. The data set is described as follows: Drug metabolism in human MCF7 cells assessed as quercetin sulfate level at 30 uM after 12 hrs by HPLC analysis. It counts as ADME, cell-based. Conditions: mcf7, 12 h. In short, it runs like this:
as §3

The subject of data set [31] is HCT-116. The data set is described as follows: Drug metabolism in human HCT116 cells assessed as quercetin sulfate level at 30 uM after 6 hrs by HPLC analysis. Type of data set: ADME, cell-based. Conditions: hct-116, 6 h. The gist of the method: as §3
The nature of data set [32]: Solubility of the compound in DMEM cell-free cell culture medium up to 100 uM. Type of data set: physicochemical. The gist of the method:
as §4

Data set [33] concerns MCF7. The data set is described as follows: Drug metabolism in human MCF7 cells assessed as quercetin-glucuronide level at 30 uM after 1 hr by HPLC analysis. Type of data set: ADME, cell-based. The settings on record: mcf7, 1 h. In short, it runs like this: as §3

The values that follow come from ChEMBL document CHEMBL2396515, “Quercetin-POC conjugates: Differential stability and bioactivity profiles between breast cancer (MCF-7) and colorectal carcinoma (HCT116) cell lines” (Bioorg Med Chem, 2013).

Structures are written as SMILES. Calls of active or inactive are those of the source. The calls are words filed in the database; no cut-off is given here. A value given as a limit tells only on which side of the number the result lay.

As to `O=c1c(O)c(-c2ccc(O)c(O)c2)oc2cc(O)cc(O)c12` [QUERCETIN], the outcome in the data set on MCF7 [1] and in the data set with HCT-116 [2] was Active. Besides, the half-life (usually the time in which the quantity being followed falls by half) at 50 µM in data set [3] was 10 h; in data set [4], less than 0.5 h.

Regarding `CC(C)OC(=O)OCOc1c(-c2ccc(O)c(O)c2)oc2cc(O)cc(O)c2c1=O`, the Stability entry in the data set with HCT-116 [5], in the data set with HCT-116 [6], in the data set with HCT-116 [8], with HCT-116 [9], in the data set on MCF7 [10] and with HCT-116 [12] was “Stable” in each case. For the same compound, the Stability entry (in the data set with HCT-116 [15]; with HCT-116 [16]; in the data set with HCT-116 [18]; in the data set on MCF7 [19]; in the data set with HCT-116 [20]; in data set [21]) was “Stable” throughout. In addition, the Stability entry with HCT-116 [22], in the data set with MCF7 [24], in the data set on HCT-116 [25], in the data set on MCF7 [28], with MCF7 [30] and in the data set with HCT-116 [31] was “Stable” each time. For the same compound, the Stability result in the data set with MCF7 [33] is “Stable”. Also, the outcome in the data set on MCF7 [1] was Active. The outcome in the data set on HCT-116 [2] was inactive. In addition, the remaining at 6 h, 30 µM in data set [7] worked out at 71%; in [14], 4%. Also, the remaining at 1 h, 30 µM stood at 92% in data set [11] and 80% in data set [17]. Further, the values for the remaining at 3 h, 30 µM in data set [13] and in [23] were 49% and 76%, respectively. For the same compound, the half-life at 50 µM in [3] was greater than 96 h; in data set [4], 54 h. For the same compound, the solubility result in data set [26], in data set [27] and in [32] was “soluble” each time. Further, the remaining at 12 h, 30 µM in data set [29] worked out at 65%.
